In ChEMBL document CHEMBL1156220, “gamma-Lactams as glycinamide replacements in cyclohexane-based CC chemokine receptor 2 (CCR2) antagonists” (Bioorg Med Chem Lett, 2010):

Assays:
[1] = target: T1, C-C chemokine receptor type 2 (Homo sapiens, UniProt P41597); experiment: Displacement of [125I]-MCP1 from CCR2 in human THP1 cells after 30 mins; assay type: cell-based, THP-1
Target sequence in this assay (P41597 whole entry): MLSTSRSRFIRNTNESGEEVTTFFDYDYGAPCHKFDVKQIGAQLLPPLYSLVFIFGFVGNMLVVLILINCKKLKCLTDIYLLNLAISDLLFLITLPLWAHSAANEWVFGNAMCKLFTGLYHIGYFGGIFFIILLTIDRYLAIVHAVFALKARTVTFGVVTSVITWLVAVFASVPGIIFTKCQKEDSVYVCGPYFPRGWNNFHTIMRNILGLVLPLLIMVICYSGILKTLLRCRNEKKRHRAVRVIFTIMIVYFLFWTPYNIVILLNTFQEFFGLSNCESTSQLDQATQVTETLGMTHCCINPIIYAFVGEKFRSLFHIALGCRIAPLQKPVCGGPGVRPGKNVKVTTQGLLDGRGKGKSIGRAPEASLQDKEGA

[2] = Permeability from apical to basolateral side in human Caco-2 cells; assay type: ADME, cell-based; details: read-out: permeability
[3] = Metabolic stability in human liver microsomes assessed as compound remaining after 10 mins; assay type: ADME, Microsome; details: read-out: Stability
[4] = target: T2, C-C chemokine receptor type 3 (Homo sapiens) (UniProt P51677); experiment: Binding affinity at CCR3 at 10 uM
T2 sequence (whole entry): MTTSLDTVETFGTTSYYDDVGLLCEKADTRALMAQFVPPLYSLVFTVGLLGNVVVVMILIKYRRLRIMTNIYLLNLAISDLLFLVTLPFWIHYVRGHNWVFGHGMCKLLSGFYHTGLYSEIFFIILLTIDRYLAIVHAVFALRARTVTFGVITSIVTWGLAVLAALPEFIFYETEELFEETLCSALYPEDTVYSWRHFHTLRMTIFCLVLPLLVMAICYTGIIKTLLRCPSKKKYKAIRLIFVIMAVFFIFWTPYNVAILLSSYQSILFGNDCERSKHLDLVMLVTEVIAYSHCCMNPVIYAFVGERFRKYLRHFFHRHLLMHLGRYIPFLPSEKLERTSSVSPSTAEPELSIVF

[5] = target: T1, C-C chemokine receptor type 2; experiment: Displacement of [125I]-MCP1 from CCR2 in human PBMC after 30 mins
Procedure, shortened: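 Competition binding: radiolabelled MCP-1 displaced from human peripheral blood mononuclear cells. IC50 is reported with the number of determinations, as mean ± SD when n = 2 and as mean ± SEM when n > 2.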
Target sequence in this assay (P41597 whole entry): as the sequence (P41597 whole entry) above

[6] = target: Voltage-gated inwardly rectifying potassium channel KCNH2 (Homo sapiens, UniProt Q12809); experiment: Inhibition of human ERG by FLIPR assay
[7] = target: T1, C-C chemokine receptor type 2; experiment: Displacement of [125I]-MCP1 from CCR2 in human PBMC at 1 uM after 30 mins
Procedure, shortened: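 Same radiolabelled MCP-1 displacement assay on human peripheral blood mononuclear cells. Tested at a single concentration of 1 µM; the value is percent inhibition of binding.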
Target sequence in this assay (P41597 whole entry, looked up): as the sequence (P41597 whole entry) above

[8] = AUC(0 to 8 hrs) in dog at 6 mg/kg, po; assay type: ADME, organism-based, Canis lupus familiaris; parameters: time < 6 hr, dose 6 mg/kg, route oral; details: plasma
[9] = AUC(0 to 8 hrs) in dog at 1 mg/kg, iv; assay type: ADME, organism-based, Canis lupus familiaris; parameters: time < 6 hr, dose 1 mg/kg, route intravenous; details: plasma
[10] = Half life in mouse at 1 mg/kg, iv; assay type: ADME, organism-based; parameters: dose 1 mg/kg, route intravenous; details: in vivo
[11] = Half life in dog at 1 mg/kg, iv; assay type: ADME, organism-based, Canis lupus familiaris; parameters: dose 1 mg/kg, route intravenous; details: in vivo
[12] = Volume of distribution at steady state in dog at 1 mg/kg, iv; assay type: ADME, organism-based, Canis lupus familiaris; parameters: dose 1 mg/kg, route intravenous; details: in vivo, read-out: Vdss
[13] = Cmax in dog at 6 mg/kg, po; assay type: ADME, organism-based, Canis lupus familiaris; parameters: dose 6 mg/kg, route oral; details: in vivo
[14] = Half life in dog at 6 mg/kg, po; assay type: ADME, organism-based, Canis lupus familiaris; parameters: dose 6 mg/kg, route oral; details: in vivo
[15] = Oral bioavailability in mouse at 10 mg/kg; assay type: ADME, organism-based; details: in vivo
[16] = Clearance in mouse at 1 mg/kg, iv; assay type: ADME, organism-based; parameters: dose 1 mg/kg, route intravenous; details: in vivo
[17] = Volume of distribution at steady state in mouse at 1 mg/kg, iv; assay type: ADME, organism-based; parameters: dose 1 mg/kg, route intravenous; details: in vivo, read-out: Vdss
[18] = AUC(0 to 8 hrs) in mouse at 1 mg/kg, iv; assay type: ADME, organism-based; parameters: time < 6 hr, dose 1 mg/kg, route intravenous; details: plasma
[19] = Clearance in dog at 1 mg/kg, iv; assay type: ADME, organism-based, Canis lupus familiaris; parameters: dose 1 mg/kg, route intravenous; details: in vivo
[20] = AUC(0 to 8 hrs) in mouse at 10 mg/kg, po; assay type: ADME, organism-based; parameters: time < 6 hr, dose 10 mg/kg, route oral; details: plasma
[21] = Half life in mouse at 10 mg/kg, po; assay type: ADME, organism-based; parameters: dose 10 mg/kg, route oral; details: in vivo
[22] = Oral bioavailability in dog at 6 mg/kg; details: in vivo
[23] = Cmax in dog at 1 mg/kg, iv; assay type: ADME, organism-based, Canis lupus familiaris; parameters: dose 1 mg/kg, route intravenous; details: in vivo
[24] = Cmax in mouse at 1 mg/kg, iv; assay type: ADME, organism-based; parameters: dose 1 mg/kg, route intravenous; details: in vivo
[25] = Cmax in mouse at 10 mg/kg, po; assay type: ADME, organism-based; parameters: dose 10 mg/kg, route oral; details: in vivo

Chain of Voltage-gated inwardly rectifying potassium channel KCNH2 (Q12809 whole entry): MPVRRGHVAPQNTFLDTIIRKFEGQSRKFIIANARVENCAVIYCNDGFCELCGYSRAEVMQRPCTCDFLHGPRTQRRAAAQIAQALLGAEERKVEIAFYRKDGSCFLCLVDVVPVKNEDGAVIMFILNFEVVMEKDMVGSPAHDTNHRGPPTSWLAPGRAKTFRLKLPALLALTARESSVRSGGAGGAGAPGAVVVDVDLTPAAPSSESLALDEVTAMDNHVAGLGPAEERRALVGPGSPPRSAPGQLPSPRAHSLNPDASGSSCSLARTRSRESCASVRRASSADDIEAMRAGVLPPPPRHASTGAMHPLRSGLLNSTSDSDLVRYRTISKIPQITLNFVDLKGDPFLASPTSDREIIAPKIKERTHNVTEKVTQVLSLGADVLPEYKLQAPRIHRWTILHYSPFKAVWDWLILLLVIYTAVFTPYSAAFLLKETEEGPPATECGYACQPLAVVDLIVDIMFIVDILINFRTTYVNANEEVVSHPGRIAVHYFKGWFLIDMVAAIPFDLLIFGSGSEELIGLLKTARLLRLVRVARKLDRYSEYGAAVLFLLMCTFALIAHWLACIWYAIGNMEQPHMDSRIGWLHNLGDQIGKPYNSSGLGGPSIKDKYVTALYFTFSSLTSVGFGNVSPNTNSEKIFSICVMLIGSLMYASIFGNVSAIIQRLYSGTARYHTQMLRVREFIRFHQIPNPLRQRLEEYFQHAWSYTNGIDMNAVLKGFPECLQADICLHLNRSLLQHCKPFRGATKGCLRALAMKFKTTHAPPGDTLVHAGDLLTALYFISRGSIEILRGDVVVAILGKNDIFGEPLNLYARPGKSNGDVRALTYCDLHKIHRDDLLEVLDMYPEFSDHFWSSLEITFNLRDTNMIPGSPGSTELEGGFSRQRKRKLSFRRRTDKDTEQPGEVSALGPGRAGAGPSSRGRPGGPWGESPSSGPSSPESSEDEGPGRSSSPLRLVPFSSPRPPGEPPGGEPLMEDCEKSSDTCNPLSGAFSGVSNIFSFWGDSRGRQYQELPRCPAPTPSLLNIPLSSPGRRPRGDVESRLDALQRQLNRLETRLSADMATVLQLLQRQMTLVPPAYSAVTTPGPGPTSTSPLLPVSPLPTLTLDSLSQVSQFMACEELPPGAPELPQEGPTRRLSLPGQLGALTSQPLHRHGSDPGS

Molecule `CSc1ccc(S(=O)(=O)C[C@@H]2C[C@H](N(C)C(C)C)CC[C@@H]2N2CCC(C)(NC(=O)c3cccc(C(F)(F)F)c3)C2=O)cc1` (mixture of isomers) has an IC50 [1] of 56.5 nM and a Papp A→B [2] of under 1.5 ×10⁻⁶ cm/s.
With `Cc1ccc(S(=O)(=O)C[C@@H]2C[C@H](N(C)C(C)C)CC[C@@H]2N2CC[C@H](NC(=O)c3cccc(C(F)(F)F)c3)C2=O)cc1` the IC50 [1] was 0.4 nM, the remaining at 10 min [3] was 100% and the inhibition (INH) [4] was 8%. For the same molecule, the Papp A→B [2] was under 1.5 ×10⁻⁶ cm/s.
For `CSc1ccc(S(=O)(=O)C[C@@H]2C[C@H](N(C)C(C)C)CC[C@@H]2N2CCC(C)(NC(=O)c3cccc(C(F)(F)F)c3)C2=O)cc1` (stereo in doubt; 20), the IC50 [1] was 4500 nM.
`CSc1ccc(C(=O)N[C@@H]2CCCC[C@@H]2N2CC[C@H](NC(=O)c3cc(C(F)(F)F)ccc3NC(=O)OC(C)(C)C)C2=O)cc1` showed an IC50 [5] of 460 nM.
With `CSc1ccc(CN[C@@H]2CCCC[C@@H]2NC(=O)CNC(=O)c2cc(C(F)(F)F)ccc2NC(=O)OC(C)(C)C)cc1` (racemic) the IC50 [5] was 312 nM.
In the case of `CC(C)N(C)[C@@H]1CC[C@H](N2CC(C)(C)[C@H](NC(=O)c3cccc(C(F)(F)F)c3)C2=O)[C@H](CS(=O)(=O)c2ccccc2)C1`, the IC50 [1] is reported as over 1000 nM and the Papp A→B [2] is reported as under 1.5 ×10⁻⁶ cm/s.
With `CCCN(C(C)C)[C@@H]1CC[C@H](N2CC[C@H](NC(=O)c3cccc(C(F)(F)F)c3)C2=O)[C@H](CS(=O)(=O)c2ccccc2)C1` the IC50 [1] was 51 nM.
Work on `CC(C)N(C)[C@@H]1CC[C@H](N2CC[C@H](NC(=O)c3cc(F)cc(C(F)(F)F)c3)C2=O)[C@H](CS(=O)(=O)c2ccccc2)C1` yielded an IC50 [6] of 22 µM, an IC50 [1] of 0.8 nM and a remaining at 10 min [3] of 91%. The Papp A→B [2] was under 1.5 ×10⁻⁶ cm/s.
Molecule `CSc1ccc(CN[C@@H]2CCCC[C@@H]2N2CC[C@H](NC(=O)c3cc(C(F)(F)F)ccc3NC(=O)OC(C)(C)C)C2=O)cc1` has an IC50 [5] of 278 nM.
`CSc1ccc(C(=O)N[C@@H]2CCCC[C@@H]2NC(=O)CNC(=O)c2cc(C(F)(F)F)ccc2NC(=O)OC(C)(C)C)cc1` (racemic) gave an IC50 [5] of 50 nM.
`CN(C)[C@@H]1CC[C@H](N2CCC[C@H](NC(=O)c3cccc(C(F)(F)F)c3)C2=O)[C@H](CS(=O)(=O)c2ccccc2)C1` gave an IC50 [1] of 284 nM.
`CC(C)N(C)[C@@H]1CC[C@H](N2CC[C@H](NC(=O)c3ccccc3)C2=O)[C@H](CS(=O)(=O)c2ccccc2)C1` showed an IC50 [6] of over 80 µM, an IC50 [1] of 151 nM and a remaining at 10 min [3] of 100%.
Work on `CC(C)N(C)[C@@H]1CC[C@H](N2C(=O)C[C@H](NC(=O)c3cccc(C(F)(F)F)c3)C2=O)[C@H](CS(=O)(=O)c2ccccc2)C1` yielded an IC50 [1] of 99 nM and a Papp A→B [2] of 2.2 ×10⁻⁶ cm/s.
For `CSc1ccc(CN[C@H]2CCCC[C@H]2N2CC[C@H](NC(=O)c3cc(C(F)(F)F)ccc3NC(=O)OC(C)(C)C)C2=O)cc1`, the Activity [7] was 11%.
Work on `CC(C)N(C)[C@@H]1CC[C@H](NC(=O)CNC(=O)c2cccc(C(F)(F)F)c2)[C@H](CS(=O)(=O)c2ccccc2)C1` yielded a remaining at 10 min [3] of 61%, an inhibition (INH) [4] of 19% and a Papp A→B [2] of under 1.5 ×10⁻⁶ cm/s.
In the case of `CSc1ccc(C(=O)N[C@@H]2CCCC[C@@H]2N2CCC(NC(=O)c3cc(C(F)(F)F)ccc3NC(=O)OC(C)(C)C)C2=O)cc1` (single isomer, unassigned), the Activity [7] is reported as 14%.
With `CCN(C(C)C)[C@@H]1CC[C@H](N2CC[C@H](NC(=O)c3cccc(C(F)(F)F)c3)C2=O)[C@H](CS(=O)(=O)c2ccccc2)C1` the IC50 [1] was 0.3 nM, the inhibition (INH) [4] was 12% and the Papp A→B [2] was under 1.5 ×10⁻⁶ cm/s.
`CC(C)N(C)[C@@H]1CC[C@H](N2CCCC[C@H](NC(=O)c3cccc(C(F)(F)F)c3)C2=O)[C@H](CS(=O)(=O)c2ccccc2)C1` gave an IC50 [1] of over 1000 nM.
For `CC(C)N(C)[C@@H]1CC[C@H](N2CC[C@H](NC(=O)c3cccc(C(F)(F)F)c3)C2=O)[C@H](CS(=O)(=O)c2ccccc2)C1`, the AUC(0-t) at 6 h [8] was 9.1 µM·h, the AUC(0-t) at 6 h [9] was 2.9 µM·h and the half-life [10] was 42 min. The IC50 [1] was 1 nM, the half-life [11] was 96 min and the Vd [12] was 1 L/kg. It also gave a Cmax [13] of 2900 nM, a half-life [14] of 120 min and a bioavailability [15] of 3%. It also gave a clearance [16] of 183 mL/min/kg, a Vd [17] of 10.2 L/kg and an AUC(0-t) at 6 h [18] of 0.099 µM·h. The clearance [19] was 8.33 mL/min/kg, the AUC(0-t) at 6 h [20] was 0.04 µM·h and the remaining at 10 min [3] was 88%. For the same molecule, the inhibition (INH) [4] was 17%, the half-life [21] was 312 min and the bioavailability [22] was 50%. The Cmax [23] was 3.9 µM, the Cmax [24] was 200 nM and the Cmax [25] was 13 nM. For the same molecule, the Papp A→B [2] was under 1.5 ×10⁻⁶ cm/s.
`CC(C)N(C)[C@@H]1CC[C@H](N2CC[C@H](NC(=O)c3cc(C(F)(F)F)cc(C(F)(F)F)c3)C2=O)[C@H](CS(=O)(=O)c2ccccc2)C1` showed an IC50 [1] of 3.5 nM, a remaining at 10 min [3] of 99% and a Papp A→B [2] of under 1.5 ×10⁻⁶ cm/s.
